In ChEMBL document CHEMBL1148105, “Bioactive metabolites from a marine-derived strain of the fungus Emericella variecolor” (2002):

Experiments:
Format in all cases: functional
HCT-116 = test: Growth inhibition of human HCT116 cells
Method in brief: (§1)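 Tested in the NCI 60-cell-line screen using the standard NCI protocol, with concentrations up to 10^-4 M. Growth inhibition is reported as GI50 (M), taken from the NCI mean graphs.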

HCT-15 = test: Growth inhibition of human HCT15 cells; method in brief: as §1
HT-29 = test: Growth inhibition of human HT-29 cells
KM12 = test: Growth inhibition of human KM12 cells; method in brief: as §1
SW-620 = test: Growth inhibition of human SW620 cells
Method in brief: (§2)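 Run in the NCI 60-cell-line screen under the standard NCI protocol. Cells were tested at concentrations up to 10^-4 M. Potency was expressed as GI50 (M), taken from the NCI mean-graph data.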

SF-268 = test: Growth inhibition of human SF268 cells; method in brief: as §2
SF-295 = test: Growth inhibition of human SF295 cells; method in brief: as §2
SNB-19 = test: Growth inhibition of human SNB19 cells; method in brief: as §2
SNB-75 = test: Growth inhibition of human SNB75 cells; method in brief: as §2
U-251 = test: Growth inhibition of human U251 cells; method in brief: as §2
LOX IMVI = test: Growth inhibition of human LOXIMVI cells; method in brief: as §1
M14 = test: Growth inhibition of human M14 cells; method in brief: as §1
Malme-3M = test: Growth inhibition of human MALME-3M cells; method in brief: as §1
SK-MEL-2 = test: Growth inhibition of human SK-MEL-2 cells; method in brief: as §2
SK-MEL-28 = test: Growth inhibition of human SK-MEL-28 cells; method in brief: as §2
SK-MEL-5 = test: Growth inhibition of human SK-MEL-5 cells; method in brief: as §2
UACC-257 = test: Growth inhibition of human UACC257 cells; method in brief: as §2
UACC-62 = test: Growth inhibition of human UACC62 cells; method in brief: as §2
IGROV-1 = test: Growth inhibition of human IGROV1 cells; method in brief: as §1
OVCAR-3 = test: Growth inhibition of human OVCAR-3 cells; method in brief: as §1
OVCAR-4 = test: Growth inhibition of human OVCAR4 cells; method in brief: as §1
OVCAR-5 = test: Growth inhibition of human OVCAR5 cells; method in brief: as §1
OVCAR-8 = test: Growth inhibition of human OVCAR8 cells; method in brief: as §1
SK-OV-3 = test: Growth inhibition of human SKOV3 cells; method in brief: as §2
786-0 = test: Growth inhibition of human 786-0 cells; method in brief: as §1
A498 = test: Growth inhibition of human A498 cells; method in brief: as §1
ACHN = test: Growth inhibition of human ACHN cells; method in brief: as §1
CAKI-1 = test: Growth inhibition of human Caki1 cells; method in brief: as §1
RXF 393 = test: Growth inhibition of human RXF393 cells; method in brief: as §2
SN12C = test: Growth inhibition of human SN12C cells; method in brief: as §2
TK-10 = test: Growth inhibition of human TK10 cells; method in brief: as §2
[1] = read-out: pLC50 (the source's name) (converted)

For COc1cccc(/C=C/[C@H]2O[C@@H](C)[C@H](O)[C@@H]2O)c1CO [VARITRIOL], the CC50 (HCT-116; [1]) was over 100 µM, the TGI (HCT-116; read-out: pTGI) was over 100 µM and the GI50 (HCT-15) was over 100 µM. The CC50 (HCT-15; [1]) was over 100 µM, the TGI (HCT-15; read-out: pTGI) was over 100 µM and the GI50 (HT-29) was over 100 µM. It also gave a CC50 (HT-29; [1]) of over 100 µM, a TGI (HT-29; read-out: pTGI) of over 100 µM and a GI50 (KM12) of over 100 µM. The CC50 (KM12; [1]) was over 100 µM, the TGI (KM12; read-out: pTGI) was over 100 µM and the GI50 (SW-620) was over 100 µM. The CC50 (SW-620; [1]) was over 100 µM, the TGI (SW-620; read-out: pTGI) was over 100 µM and the GI50 (SF-268) was over 100 µM. For the same molecule, the CC50 (SF-268; [1]) was over 100 µM, the TGI (SF-268; read-out: pTGI) was over 100 µM and the GI50 (SF-295) was over 100 µM. For the same molecule, the CC50 (SF-295; [1]) was over 100 µM, the TGI (SF-295; read-out: pTGI) was over 100 µM and the GI50 (SNB-19) was 91.2 µM. The CC50 (SNB-19; [1]) was over 100 µM, the TGI (SNB-19; read-out: pTGI) was over 100 µM and the GI50 (SNB-75) was 0.245 µM. It also gave a CC50 (SNB-75; [1]) of over 100 µM, a TGI (SNB-75; read-out: pTGI (converted)) of 1.02 µM and a GI50 (U-251) of over 100 µM. It also gave a CC50 (U-251; [1]) of over 100 µM, a TGI (U-251; read-out: pTGI) of over 100 µM and a GI50 (LOX IMVI) of over 100 µM. It also gave a CC50 (LOX IMVI; [1]) of over 100 µM, a TGI (LOX IMVI; read-out: pTGI) of over 100 µM and a GI50 (M14) of over 100 µM. For the same molecule, the CC50 (M14; [1]) was over 100 µM, the TGI (M14; read-out: pTGI) was over 100 µM and the GI50 (Malme-3M) was over 100 µM. The CC50 (Malme-3M; [1]) was over 100 µM, the TGI (Malme-3M; read-out: pTGI) was over 100 µM and the GI50 (SK-MEL-2) was over 100 µM. The CC50 (SK-MEL-2; [1]) was over 100 µM, the TGI (SK-MEL-2; read-out: pTGI) was over 100 µM and the GI50 (SK-MEL-28) was over 100 µM. It also gave a CC50 (SK-MEL-28; [1]) of over 100 µM, a TGI (SK-MEL-28; read-out: pTGI) of over 100 µM and a GI50 (SK-MEL-5) of over 100 µM. It also gave a CC50 (SK-MEL-5; [1]) of over 100 µM, a TGI (SK-MEL-5; read-out: pTGI) of over 100 µM and a GI50 (UACC-257) of over 100 µM. It also gave a CC50 (UACC-257; [1]) of over 100 µM, a TGI (UACC-257; read-out: pTGI) of over 100 µM and a GI50 (UACC-62) of over 100 µM. The CC50 (UACC-62; [1]) was over 100 µM, the TGI (UACC-62; read-out: pTGI) was over 100 µM and the GI50 (IGROV-1) was over 100 µM. For the same molecule, the CC50 (IGROV-1; [1]) was over 100 µM, the TGI (IGROV-1; read-out: pTGI) was over 100 µM and the GI50 (OVCAR-3) was over 100 µM. It also gave a CC50 (OVCAR-3; [1]) of over 100 µM, a TGI (OVCAR-3; read-out: pTGI) of over 100 µM and a GI50 (OVCAR-4) of over 100 µM. The CC50 (OVCAR-4; [1]) was over 100 µM, the TGI (OVCAR-4; read-out: pTGI) was over 100 µM and the GI50 (OVCAR-5) was 67.6 µM. The CC50 (OVCAR-5; [1]) was over 100 µM, the TGI (OVCAR-5; read-out: pTGI) was over 100 µM and the GI50 (OVCAR-8) was over 100 µM. The CC50 (OVCAR-8; [1]) was over 100 µM, the TGI (OVCAR-8; read-out: pTGI) was over 100 µM and the GI50 (SK-OV-3) was over 100 µM. For the same molecule, the CC50 (SK-OV-3; [1]) was over 100 µM, the TGI (SK-OV-3; read-out: pTGI) was over 100 µM and the GI50 (786-0) was over 100 µM. The CC50 (786-0; [1]) was over 100 µM, the TGI (786-0; read-out: pTGI) was over 100 µM and the GI50 (A498) was over 100 µM. The CC50 (A498; [1]) was over 100 µM, the TGI (A498; read-out: pTGI) was over 100 µM and the GI50 (ACHN) was over 100 µM. The CC50 (ACHN; [1]) was over 100 µM, the TGI (ACHN; read-out: pTGI) was over 100 µM and the GI50 (CAKI-1) was over 100 µM. It also gave a CC50 (CAKI-1; [1]) of over 100 µM, a TGI (CAKI-1; read-out: pTGI) of over 100 µM and a GI50 (RXF 393) of 0.162 µM. The CC50 (RXF 393; [1]) was over 100 µM, the TGI (RXF 393; read-out: pTGI (converted)) was 0.933 µM and the GI50 (SN12C) was over 100 µM. The CC50 (SN12C; [1]) was over 100 µM, the TGI (SN12C; read-out: pTGI) was over 100 µM and the GI50 (TK-10) was over 100 µM. It also gave a CC50 (TK-10; [1]) of over 100 µM and a TGI (TK-10; read-out: pTGI) of over 100 µM.
